# PubChem BioAssay
# Calls of active or inactive are those of the source.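 The calls were made as follows, unless noted: active = NADPH fluorescence slope more negative than the mean of all samples by about 3 SD, 99.7% confidence; inactive = the rest.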
# Experiments:
# [1] = inhibitors of TNFa-induced NFkB p65 translocation, primary screen, imaging, HUVEC, MLSMR starter and 10KST1 sets (AID 438;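 active = inhibition above 20% together with a positive visual image hit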;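 also: compound added about 3h40 before a 20 min TNFalpha stimulation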;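 as to inhibition: signal is the nuclear over cytoplasmic p65 intensity ratio per well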); conditions: HUVEC TNFa-induced p65 nuclear translocation; cell count: measured here: nuclei count (cytotoxicity indicator), at 2.08 µM; inhibition: at 2 µM, stronger effect = higher value, 0% TNFa-plus-vehicle, 100% no-TNFa wells
# [2] = reduction of polyQ htt aggregates in cells – imaging, exon1htt(103Q)mCFP cells, high-content imaging, primary screen (AID 483;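 active = visual image review flags a hit and inhibition of aggregation exceeds 20%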;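 also: compound exposure lasted 3 days before fixation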;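 as to nuclei count: percent of the per-plate median nuclei count of sample wells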); conditions: exon1htt(103Q)mCFP cell line, aggregate imaging, at 2 µM; inhibition of aggregation: stronger effect = higher value; nuclei count: measured here: cell count, toxicity
# [3] = endothelial E-selectin expression blockers – imaging, HUVEC, immunofluorescence, MLSMR starter and 10KST1 sets, primary screen (AID 487;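 active = visually confirmed hit in the image check and inhibition above 20%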;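 as to inhibition: signal is fraction of cell area covered by stained E-selectin grains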;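 as to nuclei count: 100% = median nuclei count of all wells on the same plate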); conditions: HUVEC TNFalpha-induced E-selectin immunofluorescence imaging, at 2 µM; inhibition: stronger effect = higher value; nuclei count: measured here: cell number, toxicity
# [4] = molecular target: Voltage-gated potassium channel subunit beta-2 (Rattus norvegicus) (UniProt P62483); experiment: inhibitors of rat Kvbeta2 reductase activity – biochemical, NADPH fluorescence, primary screen (AID 622;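 active = fluorescence slope higher than the sample average by over 3 SD, cut at about -0.22 in these data, passing the limit was not always enough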;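 also: slope of raw intensity against log time taken from 70 to 1610 s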); conditions: recombinant KvBeta, 4-cyanobenzaldehyde reduction, at 10 µM, stronger effect = higher value
# Chain of Voltage-gated potassium channel subunit beta-2 (Rattus norvegicus) (P62483 whole entry, looked up): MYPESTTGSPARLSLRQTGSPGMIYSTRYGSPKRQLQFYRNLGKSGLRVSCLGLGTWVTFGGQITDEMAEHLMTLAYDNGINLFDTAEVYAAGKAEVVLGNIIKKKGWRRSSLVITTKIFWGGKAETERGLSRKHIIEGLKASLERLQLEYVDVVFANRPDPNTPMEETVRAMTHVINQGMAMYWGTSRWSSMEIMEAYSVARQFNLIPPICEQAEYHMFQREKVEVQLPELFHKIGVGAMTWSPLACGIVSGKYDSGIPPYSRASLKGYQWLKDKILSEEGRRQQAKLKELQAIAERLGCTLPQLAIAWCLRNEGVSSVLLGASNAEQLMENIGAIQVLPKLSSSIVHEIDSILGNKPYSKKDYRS
# [5] = molecular target: Voltage-gated potassium channel subunit beta-2 (Rattus norvegicus) (UniProt P62483); experiment: enhancers of rat Kvbeta2 NADPH turnover – biochemical, NADPH fluorescence, primary screen (AID 623); conditions: Recombinant KvBeta, NADPH fluorescence decrease slope, 10 min; at 10 µM; stronger effect = lower value;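 also: fluorescence intensity change per second fitted from 20 to 320 s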
# [6] = molecular target: Muscarinic acetylcholine receptor M4 (Homo sapiens) (UniProt P08173); experiment: M4-linked GIRK flux change, two-sided – cell-based, HEK293 M4/GIRK, thallium flux, BTC-AM, M4 allosteric agonist project, primary screen (AID 625;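 active = fluorescence slope after compound addition differing from the mean of all tested samples at 99.7% confidence, mostly higher but some lower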;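 also: thallium influx through GIRK channels coupled to M4 in HEK293 cells with BTC-AM dye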); conditions: at 10 µM, actives lie on both sides
# Chain of Muscarinic acetylcholine receptor M4 (Homo sapiens) (P08173 whole entry, looked up): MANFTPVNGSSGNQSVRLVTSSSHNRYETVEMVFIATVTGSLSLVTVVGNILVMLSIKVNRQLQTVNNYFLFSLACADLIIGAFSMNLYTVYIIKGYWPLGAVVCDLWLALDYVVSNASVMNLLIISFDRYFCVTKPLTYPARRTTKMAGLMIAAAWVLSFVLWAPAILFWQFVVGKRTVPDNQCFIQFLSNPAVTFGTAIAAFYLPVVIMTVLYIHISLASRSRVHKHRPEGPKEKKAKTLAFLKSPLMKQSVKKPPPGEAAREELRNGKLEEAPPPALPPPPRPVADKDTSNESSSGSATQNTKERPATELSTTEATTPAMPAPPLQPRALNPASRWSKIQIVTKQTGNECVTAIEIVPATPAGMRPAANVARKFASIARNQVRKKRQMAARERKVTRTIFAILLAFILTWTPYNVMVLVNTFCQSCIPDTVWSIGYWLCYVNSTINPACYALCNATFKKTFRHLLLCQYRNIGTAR
# How it was run: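 assay system = HEK293 cells with M4 receptor and GIRK channels | medium = pH 7.3 thallium assay buffer | doses = 10 µM final, single point | timing = cells overnight at 37 °C, BTC-AM loading 1 h, reads 2 min total | signal = BTC-AM fluorescence, 1 Hz kinetic reads | read-out = post-addition slope, 15–24 s, of baseline-normalized fluorescence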
# [7] = blockers of RIG-like receptor reporter activation – cell-based, Sendai virus stimulus, luciferase, 10K MLSCN set, TLR/RLR signaling modifier project, primary screen (AID 602276;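 active = inhibition at or above 50% at 10 µM; inactive = inhibition below 50%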;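 also: firefly luciferase from ISG56 promoter only with Renilla not read in this screen; 0% = Sendai virus plus DMSO and 100% = medium plus DMSO without virus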); conditions: HEK293 RL24 IRF3 luciferase reporter, at 10 µM, stronger effect = higher value
# [8] = TLR3 IRF3 reporter activation blockers – cell-based, poly I:C stimulus, luciferase, 10K MLSCN set, primary screen (AID 602277;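 active = inhibition of the reporter signal at or above 50%; inactive = inhibition below 50%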); conditions: HEK293-TLR3 RL24 IRF3 luciferase reporter, at 10 µM, stronger effect = higher value
SMILES,cell count [1],inhibition [1],inhibition of aggregation [2],nuclei count [2] [%],inhibition [3],nuclei count [3] [%],fluorescence slope [4],NADPH fluorescence slope [5],fluorescence slope [6],inhibition [7],inhibition [8]
CC(C(=O)OCn1nnc2ccccc2c1=O)N1C(=O)c2ccccc2C1=O (configuration not stated),532,-15.6% (inactive),13.2% (inactive),84.6,15.7% (inactive),76.4,-0.62 (inactive),2e-05 (inactive),0.00486 (inactive),12.3% (inactive),21.1% (inactive)
CC(=O)c1ccc(Oc2cc(C)nc(-n3nc(C)cc3C)n2)cc1,468,-15.6% (inactive),-50.7% (inactive),1.1,-17.9% (inactive),102,-0.547 (inactive),1.9e-05 (inactive),0.00511 (inactive),-4.86% (inactive),78.2% (active)
CCOC(=O)c1cnc(-n2nc(C)cc2C)nc1NC(C)c1ccccc1 (configuration not stated),605,-9.5% (inactive),8.7% (inactive),94.4,13.2% (inactive),93.5,-0.57 (inactive),-9.1e-05 (inactive),0.00529 (inactive),8.07% (inactive),0.674% (inactive)
CC(C)(C)n1ncc2c(=O)n(CC(=O)NCc3ccco3)cnc21,421,4.8% (inactive),-12.5% (inactive),104,4.2% (inactive),112,-0.574 (inactive),3.5e-06 (inactive),0.00566 (inactive),-35.6% (inactive),-92% (inactive)
Cc1cc(NC(=O)C23CCC(C)(c4nc5cc(Cl)c(Cl)cc5nc42)C3(C)C)no1 (configuration not stated),409,4.3% (inactive),7.4% (inactive),104,-116% (inactive),92.1,-0.577 (inactive),-4.4e-05 (inactive),0.00686 (inactive),12.2% (inactive),15.9% (inactive)
COc1ccc(OC)c(C(=O)c2nc3c(n2O)CCCCC3)c1,332,-1.1% (inactive),-40.7% (inactive),114,-55% (inactive),103,-0.567 (inactive),-6.5e-05 (inactive),0.00381 (inactive),5.91% (inactive),7.03% (inactive)
Cc1[nH]c2ccccc2c(=O)c1CN(C)Cc1ccccc1,270,2.9% (inactive),13.3% (inactive),97.7,-124% (inactive),117,-0.58 (inactive),2e-05 (inactive),0.00538 (inactive),-21% (inactive),-31.5% (inactive)
